Here are results for nine compounds from ChEMBL document CHEMBL3792275 (Bioorg Med Chem Lett, 2016).

The target in data set [1] is 72 kDa type IV collagenase (Homo sapiens, UniProt P08253). Briefly: Inhibition of human recombinant MMP2 using Mca-Pro-Leu-Gly-Leu-Dpa-Ala-Arg-NH2 as substrate preincubated for 60 mins followed by substrate addition by fluorimetric analysis.
The target of data set [2] is MMP-2/MMP-9 (Homo sapiens) (UniProt P08253+P14780). As to the kind of experiment: Selectivity ratio of IC50 for human recombinant MMP9 to IC50 for human recombinant MMP2. In a few lines:
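IC50 values against MMP-2 and MMP-9 were each measured by a fluorimetric enzyme assay, with a reference inhibitor run alongside as positive control. The selectivity ratio is the MMP-9 IC50 divided by the MMP-2 IC50.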

Data set [3] addresses Matrix metalloproteinase-9 (Homo sapiens, UniProt P14780). As to the kind of experiment: Inhibition of human recombinant MMP9 using Mca-Pro-Leu-Gly-Leu-Dpa-Ala-Arg-NH2 as substrate preincubated for 60 mins followed by substrate addition by fluorimetric analysis.
Data set [4] in a line: Terminal half life in Sprague-Dawley rat at 10 mg/kg, po by LC-MS/MS method. The format is ADME, organism-based. The conditions noted are these: in vivo, read-out: beta t1/2 (converted). In a few lines: (§1)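 Sprague-Dawley rats were dosed at 10 mg/kg, either intravenously or orally. AUC0-24h, AUC0-∞, Vz, t1/2z and CLz were derived for each route.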
Data set [5] concerns HEY. As to the kind of experiment: Cytotoxicity against human HEY cells at 6.25 to 100 uM after 48 hrs by MTT assay relative to control. The format is cell-based. In a few lines: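 HEY cell viability was measured by MTT assay after exposure to 6.25–100 µM, with DMSO as control. Medium was checked by microscope for solid particles.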
Data set [6] in a line: Oral bioavailability in Sprague-Dawley rat at 10 mg/kg by LC-MS/MS method. Format: ADME, organism-based. The conditions noted are these: in vivo.
Data set [7] has as its system HEY. Briefly: Antiinvasive activity in human HEY cells assessed as reduction in number of cells invading matrigel membrane after 24 hrs by crystal violet staining-based Transwell assay. Format: functional, cell-based. The method in brief:
(§2)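 Human ovarian cancer HEY cells were tested in a matrigel-based Transwell invasion assay, with cells invading the matrigel membrane and migrating from the upper to the lower chamber. Treatment was at 12.5, 25 and 50 µM for 24 h, with a DMSO control. Cells per view were counted after crystal violet staining. Treated groups were compared with control by t test.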

The nature of data set [8]: Apparent clearance in Sprague-Dawley rat at 10 mg/kg, iv after 15 mins to 24 hrs by LC-MS/MS method. Format: ADME, organism-based. The note with it: in vivo, read-out: CL(app) (converted). In a few lines:
as §1

Data set [9] in a line: AUC (0 to 24 hrs) in Sprague-Dawley rat at 10 mg/kg, po by LC-MS/MS method. The format is ADME, organism-based. On the set-up: dose 10 mg/kg, time < 24 hr, route oral. The conditions noted are these: in vivo.
Data set [10] in a line: AUC (0 to infinity) in Sprague-Dawley rat at 10 mg/kg, iv after 15 mins to 24 hrs by LC-MS/MS method. Also on record: dose 10 mg/kg, time infinity, route intravenous. The conditions noted are these: in vivo. Format: ADME, organism-based.
Data set [11] is described as follows: AUC (0 to infinity) in Sprague-Dawley rat at 10 mg/kg, po after 15 mins to 24 hrs by LC-MS/MS method. Format: ADME, organism-based. Also on record: dose 10 mg/kg, route oral, time infinity. The note with it: in vivo.
The nature of data set [12]: AUC (0 to 24 hrs) in Sprague-Dawley rat at 10 mg/kg, iv by LC-MS/MS method. Format: ADME, organism-based. On the set-up: time < 24 hr, dose 10 mg/kg, route intravenous. The note with it: in vivo.
For data set [13], the system named is HEY. As to the kind of experiment: Antimigratory activity in human HEY cells after 24 hrs by crystal violet staining-based Transwell assay. Format: functional, cell-based. In a few lines:
as §2

Data set [14] concerns HEY. Briefly: Antimigratory activity in human HEY cells at 50 uM after 24 hrs by crystal violet staining-based Transwell assay. Format: functional. The method in brief: as §2
A short description of data set [15]: Terminal half life in Sprague-Dawley rat at 10 mg/kg, iv by LC-MS/MS method. Format: ADME, organism-based. The conditions noted are these: in vivo, read-out: beta t1/2 (converted). In a few lines:
as §1

Data set [16] in a line: Apparent volume of distribution in Sprague-Dawley rat at 10 mg/kg, iv after 15 mins to 24 hrs by LC-MS/MS method. The conditions noted are these: in vivo, read-out: Vz (converted). Format: ADME, organism-based. In a few lines:
as §1

Data set [17] is described as follows: Lipid-water partition coefficient, logP of compound. Format: physicochemical.
The test system of the next data set is Rattus norvegicus. As to the kind of experiment: Apparent volume of distribution in Sprague-Dawley rat at 10 mg/kg, po after 15 mins to 24 hrs by LC-MS/MS method. The conditions noted are these: in vivo. The format is ADME, organism-based. In a few lines: as §1
Data set [18] concerns HEY. As to the kind of experiment: Antiinvasive activity in human HEY cells assessed as reduction in number of cells invading matrigel membrane at 50 uM after 24 hrs by crystal violet staining-based Transwell assay. Format: functional. On the set-up: scale not given: the % may be the effect or the level left. In a few lines: as §2
A short description of data set [19]: Apparent clearance in Sprague-Dawley rat at 10 mg/kg, po after 15 mins to 24 hrs by LC-MS/MS method. The conditions noted are these: in vivo, read-out: CL(app) (converted). The format is ADME, organism-based. The method in brief:
as §1

Structures are written as SMILES. The source made the active and inactive calls. No cut-off for these calls is given here. Bounds are passed on as bounds.

Sequence of 72 kDa type IV collagenase (P08253 whole entry): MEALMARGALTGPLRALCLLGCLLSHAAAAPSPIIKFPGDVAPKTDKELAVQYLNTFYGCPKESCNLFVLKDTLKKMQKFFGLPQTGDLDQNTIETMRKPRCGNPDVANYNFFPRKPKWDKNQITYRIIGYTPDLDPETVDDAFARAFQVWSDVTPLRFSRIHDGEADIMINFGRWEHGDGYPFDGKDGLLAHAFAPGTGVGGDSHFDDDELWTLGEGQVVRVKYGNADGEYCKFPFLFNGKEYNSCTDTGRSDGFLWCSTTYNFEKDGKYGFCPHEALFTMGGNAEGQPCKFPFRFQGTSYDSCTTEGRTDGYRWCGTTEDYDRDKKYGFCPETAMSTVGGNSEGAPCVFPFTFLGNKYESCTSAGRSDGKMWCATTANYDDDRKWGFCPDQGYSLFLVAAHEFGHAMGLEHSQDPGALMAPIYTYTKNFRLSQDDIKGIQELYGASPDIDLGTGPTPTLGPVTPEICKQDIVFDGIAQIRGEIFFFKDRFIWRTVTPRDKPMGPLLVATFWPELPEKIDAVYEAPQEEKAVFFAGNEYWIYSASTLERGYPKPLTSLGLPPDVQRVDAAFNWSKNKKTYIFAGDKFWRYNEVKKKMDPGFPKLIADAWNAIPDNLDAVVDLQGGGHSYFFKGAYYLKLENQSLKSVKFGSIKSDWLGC
Sequence of Matrix metalloproteinase-9 (P14780 whole entry): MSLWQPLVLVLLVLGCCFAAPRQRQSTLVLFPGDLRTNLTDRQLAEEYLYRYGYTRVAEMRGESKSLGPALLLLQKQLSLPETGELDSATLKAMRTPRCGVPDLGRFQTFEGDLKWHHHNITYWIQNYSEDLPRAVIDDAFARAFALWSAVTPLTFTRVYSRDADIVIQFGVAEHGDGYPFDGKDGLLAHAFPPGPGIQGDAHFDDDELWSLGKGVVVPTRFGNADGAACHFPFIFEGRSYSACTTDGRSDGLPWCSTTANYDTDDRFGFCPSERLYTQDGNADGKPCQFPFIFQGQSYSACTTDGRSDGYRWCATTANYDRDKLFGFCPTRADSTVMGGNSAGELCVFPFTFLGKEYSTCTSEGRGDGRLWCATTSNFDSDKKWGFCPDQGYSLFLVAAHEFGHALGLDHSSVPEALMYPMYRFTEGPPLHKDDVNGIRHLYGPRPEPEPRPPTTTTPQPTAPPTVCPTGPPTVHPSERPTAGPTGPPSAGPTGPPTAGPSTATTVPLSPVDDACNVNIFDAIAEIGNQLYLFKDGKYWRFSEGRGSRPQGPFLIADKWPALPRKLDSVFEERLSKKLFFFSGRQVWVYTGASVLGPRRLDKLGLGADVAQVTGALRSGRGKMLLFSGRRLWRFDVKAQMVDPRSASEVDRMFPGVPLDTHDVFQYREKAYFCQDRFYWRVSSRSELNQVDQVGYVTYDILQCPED

In the case of `CNC(=O)[C@H](Cc1c[nH]c2ccccc12)NC(=O)[C@@H](CC(=O)Nc1ccc(C)cc1N)CC(C)C`, the IC50 is over 10000 nM in data set [1] and 7300 nM in [3]. In addition, in data set [2], the “Ratio IC50” value was “inactive”.
For `CNC(=O)[C@H](Cc1c[nH]c2ccccc12)NC(=O)[C@@H](CC(=O)Nc1cccc(N)c1)CC(C)C` the same measures were 2.05 nM, 13.5 nM and 6.59.
Take `CNC(=O)[C@H](Cc1c[nH]c2ccccc12)NC(=O)[C@@H](CC(=O)Nc1ccccc1N)CC(C)C`: the half-life in [4] is 5.64 h; in data set [15], 7.88 h. Moreover, the values for the IC50 in data set [1] and in [3] were 0.19 nM and 1580 nM, respectively. Further, the Activity entry in the data set with HEY [5] is “Non-toxic”; in the data set with HEY [7], “Dose-dependent effect”; with HEY [13] it was “Dose-dependent effect”; with HEY [14], 84.6%; in the data set on HEY [18], 84.6%. Besides, the Ratio IC50 in [2] was found to be 8310. The compound also returned a bioavailability in data set [6] of 4%. For the same compound, the clearance in [8] is 52.2 mL/min/kg. The AUC(0-t) at 24 h came out at 36.2 ng·h/mL in data set [9] and 3070 ng·h/mL in data set [12]. Further, the area under the curve AUC(0-inf) in data set [10] amounted to 3210 ng·h/mL; in data set [11], 140 ng·h/mL. For the same compound, the Vd in data set [16] is 35.8 L/kg. This compound had a logP in data set [17] of 1.91. Also, in the data set on Rattus norvegicus, the Vz came to 579.41 L/kg. Further, the CL/F in data set [19] is 1190 mL/min/kg.
Consider `CNC(=O)[C@H](Cc1c[nH]c2ccccc12)NC(=O)[C@@H](CC(=O)Nc1ccc(C(F)(F)F)cc1N)CC(C)C`, for which the IC50 in data set [1] and in data set [3] was over 10000 nM throughout. Besides, the “Ratio IC50” value in [2] is “inactive”.
`CNC(=O)[C@H](Cc1c[nH]c2ccccc12)NC(=O)[C@@H](CC(=O)Nc1ccc(Br)cc1N)CC(C)C`: the IC50 was found to be 21.8 nM in [1] and 27.3 nM in data set [3]. Also, in [2], the Ratio IC50 turned out to be 1.25.
For `CNC(=O)[C@H](Cc1c[nH]c2ccccc12)NC(=O)[C@@H](CC(=O)Nc1ccccc1NC(C)=O)CC(C)C` the same measures were over 10000 nM, 155 nM and “inactive”.
With `CNC(=O)[C@H](Cc1c[nH]c2ccccc12)NC(=O)[C@@H](CC(=O)NO)CC(C)C` [ILOMASTAT], the bioavailability in [6] was found to be 0%. Also, the clearance in data set [8] was 66.5 mL/min/kg. The same compound showed an AUC(0-inf) in data set [10] of 2510 ng·h/mL. In [12], this compound had an AUC(0-t) at 24 h of 2510 ng·h/mL. Besides, the half-life in [15] was 0.25 h. Moreover, in [16], the Vd is 1.43 L/kg. The same compound yielded a logP in data set [17] of 1.04.
On to `CNC(=O)[C@H](Cc1c[nH]c2ccccc12)NC(=O)[C@@H](CC(=O)Nc1ccc(F)cc1N)CC(C)C`, for which the IC50 worked out at 2.2 nM in [1] and 7.75 nM in data set [3]. Further, in [2], the Ratio IC50 was determined as 3.52.
For `CNC(=O)[C@H](Cc1c[nH]c2ccccc12)NC(=O)[C@@H](CC(=O)Nc1ccc(C(=O)c2ccccc2)cc1N)CC(C)C` the same measures were over 10000 nM, over 10000 nM and “inactive”.
